From ChEMBL document CHEMBL4689842, “EUbOPEN Chemogenomics Library wave 1” (2021)
Several values for one entry are separate records, joined by “and”; a condition that tells them apart may be missing. Identical values can stand only once.

System: HEK-293T
Assay: Multiplex assay against HEK293T;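 for Population Tubulin-Different-Phenotype (%): share of the cells with healthy nuclei that show this phenotype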
Assay type: toxicity, cell-based
Settings: human
How it was run: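 Live cells were stained at seeding with Hoechst33342, BioTracker Green Microtubule Cytoskeleton Dye, MitoTracker Red and Annexin V Alexa Fluor 680. Following compound addition, they were imaged on a CQ1 microscope at 37°C and 5% CO2 and gated by CellPathfinder machine learning into Hoechst high-intensity objects or normal cells, with normal cells split into healthy, pyknosed or fragmented nuclei and pyknosed cells into mitotic or apoptotic. Tubulin, mitochondrial-mass and membrane-permeability phenotypes are per cents of healthy-nucleus cells.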

[1] = 12 h, 10 µM, compound concentration 10 uM, replicate 1
[2] = 12 h, 10 µM, compound concentration 10 uM, replicate 2
[3] = 24 h, 10 µM, compound concentration 10 uM, replicate 1
[4] = 24 h, 10 µM, compound concentration 10 uM, replicate 2
[5] = 12 h, 1 µM, compound concentration 1 uM, replicate 1
[6] = 12 h, 1 µM, compound concentration 1 uM, replicate 2
[7] = 24 h, 1 µM, compound concentration 1 uM, replicate 1
[8] = 24 h, 1 µM, compound concentration 1 uM, replicate 2
[9] = 48 h, 1 µM, compound concentration 1 uM, replicate 1
[10] = 48 h, 1 µM, compound concentration 1 uM, replicate 2
[11] = 48 h, 10 µM, compound concentration 10 uM, replicate 1
[12] = 48 h, 10 µM, compound concentration 10 uM, replicate 2

Compound: CN(C)c1ncnc(-c2ccc3nc(Nc4cc(CN5CCN(C(=O)CC(F)(F)F)CC5)ccn4)[nH]c3c2)c1Cl [BAY-440]
- Population Apoptotic (%) [1]: 24% and 18%
- Population Fragmented Nuclei (%) [1]: 30% and 12%
- Population Hoechst High Intensity Objects (%) [1]: 21% and 12%
- Population Mitochondria Different-Phenotype (%) [1]: 16% and 8%
- Population Mitotic Cells (%) [1]: 75% and 81%
- Population Normal (%) [1]: 78% and 87%
- Population Pyknosed Nuclei (%) [1]: 49% and 24%
- Total Cell Count [1]: 575 and 589
- Population Apoptotic (%) [2]: 16% and 6%
- Population Fragmented Nuclei (%) [2]: 2% and 5%
- Population Healthy Nuclei (%) [2]: 79% and 89%
- Population Hoechst High Intensity Objects (%) [2]: 3% and 1%
- Population Membrane Permeable-Phenotype (%) [2]: 12% and 6%
- Population Mitotic Cells (%) [2]: 83% and 93%
- Population Normal (%) [2]: 96% and 98%
- Total Cell Count [2]: 1131 and 1517
- Population Fragmented Nuclei (%) [3]: 29% and 10%
- Population Membrane Permeable-Phenotype (%) [3]: 10% and 16%
- Population Mitotic Cells (%) [3]: 66% and 89%
- Population Normal (%) [3]: 78% and 94%
- Population Tubulin-Different-Phenotype (%) [3]: 65% and 25%
- Total Cell Count [3]: 555 and 720
- Population Apoptotic (%) [4]: 16%
- Population Healthy Nuclei (%) [4]: 76% and 79%
- Population Hoechst High Intensity Objects (%) [4]: 4% and 2%
- Population Membrane Permeable-Phenotype (%) [4]: 8% and 13%
- Population Mitotic Cells (%) [4]: 83%
- Population Normal (%) [4]: 95% and 97%
- Total Cell Count [4]: 1110 and 2572

Compound: Cc1nc(-c2ccc(-c3ccc(C(=O)N4CCc5cc6c(cc54)C4(CCN(C)CC4)CO6)cc3)c(C)c2)no1 [SB-224289]
- Population Apoptotic (%) [5]: 59%
- Population Fragmented Nuclei (%) [5]: 17%
- Population Hoechst High Intensity Objects (%) [5]: 14%
- Population Membrane Permeable-Phenotype (%) [5]: 2%
- Population Mitochondria Different-Phenotype (%) [5]: 94%
- Population Mitotic Cells (%) [5]: 40%
- Population Normal (%) [5]: 85%
- Population Pyknosed Nuclei (%) [5]: 48%
- Population Tubulin-Different-Phenotype (%) [5]: 82%
- Total Cell Count [5]: 225
- Population Apoptotic (%) [6]: 24%
- Population Fragmented Nuclei (%) [6]: 4%
- Population Healthy Nuclei (%) [6]: 34%
- Population Hoechst High Intensity Objects (%) [6]: 3%
- Population Membrane Permeable-Phenotype (%) [6]: 12%
- Population Mitochondria Different-Phenotype (%) [6]: 75%
- Population Mitotic Cells (%) [6]: 75%
- Population Normal (%) [6]: 96%
- Population Pyknosed Nuclei (%) [6]: 60%
- Population Tubulin-Different-Phenotype (%) [6]: 66%
- Total Cell Count [6]: 194
- Population Apoptotic (%) [1]: 87%
- Population Fragmented Nuclei (%) [1]: 8%
- Population Healthy Nuclei (%) [1]: 22%
- Population Hoechst High Intensity Objects (%) [1]: 15%
- Population Membrane Permeable-Phenotype (%) [1]: 0%
- Population Mitochondria Different-Phenotype (%) [1]: 98%
- Population Mitotic Cells (%) [1]: 12%
- Population Normal (%) [1]: 84%
- Population Pyknosed Nuclei (%) [1]: 68%
- Population Tubulin-Different-Phenotype (%) [1]: 98%
- Total Cell Count [1]: 320
- Population Apoptotic (%) [2]: 88%
- Population Fragmented Nuclei (%) [2]: 3%
- Population Healthy Nuclei (%) [2]: 16%
- Population Hoechst High Intensity Objects (%) [2]: 9%
- Population Membrane Permeable-Phenotype (%) [2]: 4%
- Population Mitochondria Different-Phenotype (%) [2]: 95%
- Population Mitotic Cells (%) [2]: 11%
- Population Normal (%) [2]: 90%
- Population Pyknosed Nuclei (%) [2]: 80%
- Population Tubulin-Different-Phenotype (%) [2]: 85%
- Total Cell Count [2]: 141
- Population Apoptotic (%) [7]: 67%
- Population Fragmented Nuclei (%) [7]: 17%
- Population Healthy Nuclei (%) [7]: 35%
- Population Hoechst High Intensity Objects (%) [7]: 10%
- Population Membrane Permeable-Phenotype (%) [7]: 1%
- Population Mitochondria Different-Phenotype (%) [7]: 89%
- Population Mitotic Cells (%) [7]: 32%
- Population Normal (%) [7]: 89%
- Population Pyknosed Nuclei (%) [7]: 46%
- Population Tubulin-Different-Phenotype (%) [7]: 63%
- Total Cell Count [7]: 231
- Population Apoptotic (%) [8]: 33%
- Population Fragmented Nuclei (%) [8]: 4%
- Population Healthy Nuclei (%) [8]: 46%
- Population Hoechst High Intensity Objects (%) [8]: 3%
- Population Membrane Permeable-Phenotype (%) [8]: 5%
- Population Mitochondria Different-Phenotype (%) [8]: 73%
- Population Mitotic Cells (%) [8]: 66%
- Population Normal (%) [8]: 96%
- Population Pyknosed Nuclei (%) [8]: 48%
- Population Tubulin-Different-Phenotype (%) [8]: 73%
- Total Cell Count [8]: 232
- Population Apoptotic (%) [3]: 92%
- Population Fragmented Nuclei (%) [3]: 8%
- Population Healthy Nuclei (%) [3]: 13%
- Population Hoechst High Intensity Objects (%) [3]: 18%
- Population Membrane Permeable-Phenotype (%) [3]: 2%
- Population Mitochondria Different-Phenotype (%) [3]: 100%
- Population Mitotic Cells (%) [3]: 7%
- Population Normal (%) [3]: 81%
- Population Pyknosed Nuclei (%) [3]: 77%
- Population Tubulin-Different-Phenotype (%) [3]: 100%
- Total Cell Count [3]: 316
- Population Apoptotic (%) [4]: 97%
- Population Fragmented Nuclei (%) [4]: 5%
- Population Healthy Nuclei (%) [4]: 24%
- Population Hoechst High Intensity Objects (%) [4]: 12%
- Population Membrane Permeable-Phenotype (%) [4]: 0%
- Population Mitotic Cells (%) [4]: 2%
- Population Normal (%) [4]: 88%
- Population Pyknosed Nuclei (%) [4]: 70%
- Population Tubulin-Different-Phenotype (%) [4]: 93%
- Total Cell Count [4]: 150
- Population Apoptotic (%) [9]: 76%
- Population Fragmented Nuclei (%) [9]: 21%
- Population Healthy Nuclei (%) [9]: 48%
- Population Hoechst High Intensity Objects (%) [9]: 12%
- Population Membrane Permeable-Phenotype (%) [9]: 0%
- Population Mitochondria Different-Phenotype (%) [9]: 67%
- Population Mitotic Cells (%) [9]: 23%
- Population Normal (%) [9]: 87%
- Population Pyknosed Nuclei (%) [9]: 30%
- Population Tubulin-Different-Phenotype (%) [9]: 53%
- Total Cell Count [9]: 261
- Population Apoptotic (%) [10]: 25%
- Population Fragmented Nuclei (%) [10]: 4%
- Population Healthy Nuclei (%) [10]: 72%
- Population Hoechst High Intensity Objects (%) [10]: 4%
- Population Membrane Permeable-Phenotype (%) [10]: 2%
- Population Mitochondria Different-Phenotype (%) [10]: 45%
- Population Mitotic Cells (%) [10]: 75%
- Population Normal (%) [10]: 95%
- Population Pyknosed Nuclei (%) [10]: 22%
- Population Tubulin-Different-Phenotype (%) [10]: 56%
- Total Cell Count [10]: 371
- Population Apoptotic (%) [11]: 92%
- Population Fragmented Nuclei (%) [11]: 13%
- Population Healthy Nuclei (%) [11]: 10%
- Population Hoechst High Intensity Objects (%) [11]: 26%
- Population Membrane Permeable-Phenotype (%) [11]: 7%
- Population Mitochondria Different-Phenotype (%) [11]: 100%
- Population Mitotic Cells (%) [11]: 7%
- Population Normal (%) [11]: 73%
- Population Pyknosed Nuclei (%) [11]: 75%
- Population Tubulin-Different-Phenotype (%) [11]: 82%
- Total Cell Count [11]: 363
- Population Apoptotic (%) [12]: 100%
- Population Fragmented Nuclei (%) [12]: 5%
- Population Healthy Nuclei (%) [12]: 28%
- Population Hoechst High Intensity Objects (%) [12]: 17%
- Population Membrane Permeable-Phenotype (%) [12]: 6%
- Population Mitochondria Different-Phenotype (%) [12]: 96%
- Population Mitotic Cells (%) [12]: 0%
- Population Normal (%) [12]: 82%
- Population Pyknosed Nuclei (%) [12]: 66%
- Population Tubulin-Different-Phenotype (%) [12]: 57%
- Total Cell Count [12]: 139
